# Measured values from different studies.
# Protocols differ between the studies behind these lines.
# Target: Cyclin-dependent kinase 14 (CDK14, Homo sapiens, UniProt O94921)
SMILES,assay,setting,remaining binding
O=C(c1ccc(Nc2ncc(Cl)c(-c3cc4ccccc4s3)n2)cc1)N1CCC(N2CCCC2)CC1,"binding, competition with immobilised ligand",1 µM,78%
O=C(NCC1CCOCC1)c1n[nH]cc1NC(=O)c1c(F)cccc1F,"binding, competition with immobilised ligand",1 µM,79%
O=C(NCCCN1CCOCC1)c1ccc(Nc2ncc(Cl)c(-c3ccc(Cl)s3)n2)cc1,"binding, competition with immobilised ligand",1 µM,37%
CN(c1nccc(-c2cnn3ncccc23)n1)C1CC1,binding,1 µM,100%
O=C(N1CCS(=O)(=O)CC1)N1C[C@H](c2ccc(OC(F)(F)F)cc2)C[C@H](c2nc(C3CC3)no2)C1,"cell-free assay, competition with immobilised ligand",1 µM,100%
O=C(c1ccc(Nc2nccc(-c3cc4ccccc4s3)n2)cc1)N1CCC(N2CCCC2)CC1,"binding, competition with immobilised ligand",1 µM,100%
COc1cnc(Nc2cccc(S(N)(=O)=O)c2)nc1N1CCN(c2ccccc2)CC1,"binding, competition with immobilised ligand",1 µM,94%
CCOC(=O)c1cc2cc(-c3cc(C(=O)NCc4ccc(C(=O)O)cc4)nn3C)ccc2[nH]1,"cell-free assay, competition with immobilised ligand",0.1 µM,100%
FC(F)(F)Oc1cccc(-c2cnc3ccc(-c4ccncc4)nn23)c1,"cell-free assay, competition with immobilised ligand",5 µM,68%
CN(CCCC(F)(F)F)c1nccc(-c2cnn3ncccc23)n1,binding,1 µM,93%
CN(C(=O)c1ccccc1)c1cc(N(C)c2ccc3c(c2)CCc2ccc(C(=O)NCCN4CCOCC4)cc2C3=O)ccc1F,"cell-free assay, competition with immobilised ligand",1 µM,100%
COc1ncc2cc3ccccc3nc2c1C#N,"cell-free assay, competition with immobilised ligand",5 µM,99%
O=C(Nc1cnc(Oc2ccc(F)cc2)nc1)N1CCc2ncccc2[C@@H]1c1ccc(F)cc1,"cell-free assay, competition with immobilised ligand",1 µM,100%
N[C@@H]1CCN(c2nccc(-c3cnn4ncccc34)n2)C1,binding,1 µM,100%
CC(=O)N1CCC(c2ccc(C(=O)NC3=NCCN3)cc2C(F)(F)F)CC1,"cell-free assay, competition with immobilised ligand",1 µM,100%
F[C@@H]1CCN(c2nccc(-c3cnn4ncccc34)n2)C1,binding,1 µM,100%
Cc1cc(C)c(-n2ccn3nc(-c4cccnc4)cc23)cc1NC(=O)c1cc(C#N)cc(S(F)(F)(F)(F)F)c1,"cell-free assay, competition with immobilised ligand",0.1 µM,100%
c1cnn2ncc(-c3ccnc(N4CCC45COC5)n3)c2c1,binding,1 µM,88%
